Measured values reported in ChEMBL document CHEMBL3046238, “Synthesis and biological activity evaluation of 1,2,3-thiadiazole derivatives as potential elicitors with highly systemic acquired resistance” (2009).
The source made the active and inactive calls. No cut-off for these calls is given here.

Assays:
Type in all cases: functional
Botrytis cinerea = assay: Antifungal activity against Botryotinia fuckeliana assessed as growth inhibition at 50 ug/mL measured after 2 days post dose; settings: 48 h, read-out: GI
Mycosphaerella arachidis = assay: Antifungal activity against Mycosphaerella arachidis assessed as growth inhibition at 50 ug/mL measured after 2 days post dose; settings: 48 h, read-out: GI
[1] = tested on: Botryosphaeria berengeriana; assay: Antifungal activity against Botryosphaeria berengeriana assessed as growth inhibition at 50 ug/mL measured after 2 days post dose; settings: 48 h, read-out: GI
Cytospora mali = assay: Antifungal activity against Valsa mali assessed as growth inhibition at 50 ug/mL measured after 2 days post dose; settings: 48 h, read-out: GI
Rhizoctonia solani = assay: Antifungal activity against Rhizoctonia solani assessed as growth inhibition at 50 ug/mL measured after 2 days post dose; settings: 48 h, read-out: GI
Fusarium graminearum = assay: Antifungal activity against Fusarium graminearum assessed as growth inhibition at 50 ug/mL measured after 2 days post dose; settings: 48 h, read-out: GI
Outline: (§1)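 Compound stock at 500 μg/mL in DMF, diluted with sterile water in the dish and mixed into potato dextrose agar before setting. A 4 mm diameter fungal plug is placed on the plate and cultured at 24-26 °C. Colony diameter is measured after 2 days.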

Ustilaginoidea virens = assay: Antifungal activity against Villosiclava virens assessed as growth inhibition at 50 ug/mL measured after 2 days post dose; settings: 48 h, read-out: GI
[2] = tested on: Fusarium oxysporum f. sp. vasinfectum; assay: Antifungal activity against Fusarium oxysporum f. sp. vasinfectum assessed as growth inhibition at 50 ug/mL measured after 2 days post dose; settings: 48 h, read-out: GI
Sclerotinia sclerotiorum = assay: Antifungal activity against Sclerotinia sclerotiorum assessed as growth inhibition at 50 ug/mL measured after 2 days post dose; settings: 48 h, read-out: GI
Tobacco mosaic virus = assay: Induction of systemic acquired resistance against Tobacco mosaic virus (TMV) in tobacco plants exposed to 500 ug/mL compound through leaf spray followed by 7 days culture under green house conditions assessed as inhibition of viral growth in leaves infected with Tobacco mosaic virus (TMV) measured 72 hr post viral infection by half-leaf juice rubbing method; set-up: scale not given: the % may be the effect or the level left
Outline: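 Tobacco plants received compound by leaf spray or by soil irrigation, with double-distilled water as CK. Newly grown leaves were then rub-inoculated with TMV (5.88×10-2 μg/mL), and plants were kept at 25 °C for 72 h. Lesions on inoculated leaves were counted. Inhibition = (CK−A)/CK×100 from mean lesion numbers versus control.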

Fusarium oxysporum = assay: Antifungal activity against Fusarium oxysporum assessed as growth inhibition at 50 ug/mL measured after 2 days post dose; settings: 48 h, read-out: GI
Ceratobasidium cereale = assay: Antifungal activity against Ceratobasidium cereale assessed as growth inhibition at 50 ug/mL measured after 2 days post dose; settings: 48 h, read-out: GI
Alternaria solani = assay: Antifungal activity against Alternaria solani assessed as growth inhibition at 50 ug/mL measured after 2 days post dose; settings: 48 h, read-out: GI
Fusarium fujikuroi = assay: Antifungal activity against Fusarium fujikuroi assessed as growth inhibition at 50 ug/mL measured after 2 days post dose; settings: 48 h, read-out: GI
Alternaria mali = assay: Antifungal activity against Alternaria mali assessed as growth inhibition at 50 ug/mL measured after 2 days post dose; settings: 48 h, read-out: GI
Puccinia triticina = assay: Antifungal activity against Puccinia triticina inoculated on 500 ug/mL compound pre-treated wheat plants with 3 to 5 leaves assessed as growth inhibition
Outline: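 Healthy wheat plants at the 3-5 leaf stage were sprayed with compound (500 μg/mL) and then inoculated with spores. Inhibition percentage was calculated against the corresponding spore stack.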

[3] = tested on: Colletotrichum gloeosporioides; assay: Antifungal activity against Glomerella cingulata assessed as growth inhibition at 50 ug/mL measured after 2 days post dose; settings: 48 h, read-out: GI
Phytophthora infestans = assay: Antifungal activity against Phytophthora infestans assessed as growth inhibition at 50 ug/mL measured after 2 days post dose; settings: for inhibition of growth at 50 µg/mL: 48 h, read-out: GI; outline: as §1

SMILES | inhibition of growth at 50 µg/mL (Botrytis cinerea) [%] | inhibition of growth at 50 µg/mL (Mycosphaerella arachidis) [%] | inhibition of growth at 50 µg/mL [1] [%] | inhibition of growth at 50 µg/mL (Cytospora mali) [%] | inhibition of growth at 50 µg/mL (Rhizoctonia solani) [%] | inhibition of growth at 50 µg/mL (Fusarium graminearum) [%] | inhibition of growth at 50 µg/mL (Ustilaginoidea virens) [%] | inhibition of growth at 50 µg/mL [2] [%] | inhibition of growth at 50 µg/mL (Sclerotinia sclerotiorum) [%] | Activity (Tobacco mosaic virus) | inhibition of growth at 50 µg/mL (Fusarium oxysporum) [%] | inhibition of growth at 50 µg/mL (Ceratobasidium cereale) [%] | inhibition of growth at 50 µg/mL (Alternaria solani) [%] | inhibition of growth at 50 µg/mL (Fusarium fujikuroi) [%] | inhibition of growth at 50 µg/mL (Alternaria mali) [%] | growth inhibition (GI) (Puccinia triticina) | inhibition of growth at 50 µg/mL [3] [%] | growth inhibition (GI) (Phytophthora infestans) | inhibition of growth at 50 µg/mL (Phytophthora infestans) [%]
CCCc1c(-c2nnc(-c3snnc3C)o2)cnn1-c1ccc(Cl)cc1 | 31 | 41.2 | 44.4 | 19.4 | 0 | 48.3 | 0 | 0 | 23.5 | 0% | 0 | 31 | 17.6 | 31 | 27.6 | 0% | 0 | inactive | 
COc1cccc(-c2nnc(-c3snnc3C)o2)c1 | 13.8 | 17.6 | 33.3 | 41.2 | 0 | 31 | 0 | 0 | 23.5 | 0% | 0 | 13.8 | 11.7 | 17.2 | 27.6 | 39% | 0 |  | 20
Cc1ccc(-c2nnc(-c3snnc3C)o2)s1 | 0 | 9 | 39.7 | 0 | 0 | 21.1 | 0 | 0 | 40.5 | inactive | 31.3 | 0 | 36.8 | 21.1 | 38.9 | 0% | 13.8 | inactive | 
Cc1nn(-c2ccccc2)nc1-c1nnc(-c2snnc2C)o1 | 41.4 | 17.6 | 44.4 | 22.2 | 0 | 31 | 0 | 0 | 23.5 | 10% | 0 | 37.9 | 17.6 | 0 | 31 | 0% | 0 | inactive | 
Cc1nnsc1-c1nnc(-c2ccc(=O)[nH]c2)o1 | 21.1 | 0 | 23.5 | 47.2 | 44.4 | 13.8 | 22.2 | 24.1 | 53.6 | inactive | 33.3 | 13.8 | 31 | 17.6 | 27.3 | inactive | 13.8 |  | 31
Cc1nnsc1-c1nnc(-c2snnc2C)o1 | 0 | 13.6 | 38.1 | 0 | 0 | 31.6 | 0 | 0 | 32.1 | 0% | 31.3 | 0 | 44.7 | 21.1 | 0 | 28% | 13.8 | inactive | 
